Converted amounts (≈) assume the structure as drawn. Where two headings read alike, the source gives them in different places. Ends that are not written are not given here.
Legend:
[1] = Effect of MHB dilution on antimicrobial activity of a panel of antibiotics; assay type: cell-based; details: MHB from 100% to 12.5% (Figure S2)
S. aureus USA300 = test: microbe, parasite or virus in culture; assay type: cell-based, Staphylococcus aureus; details: for MIC: Staphylococcus aureus
E. coli membrane = test: Membrane permeabilization; assay type: cell-based, Escherichia coli; details: Figure S4A
[2] = test system: preformed biofilms of E. coli E423–17; test: Disruption of preformed biofilms; assay type: cell-based, Escherichia coli
Summary of the method: (§1)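 Biofilms grown from an exponential-phase culture (OD600 ~0.4) for 24 h at 37°C in TSB, then washed with PBS to remove planktonic cells. Treated with peptide in MHB (different strengths) for 24 h at 37°C. Live cells measured with XTT in TSB (2 h, 37°C, A450), blanked on medium with XTT. Results given as % of water-treated biofilm, mean ± SD, one-way ANOVA.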

[3] = test system: preformed biofilms of S. aureus USA300 LAC; test: Disruption of preformed biofilms; assay type: cell-based, Staphylococcus aureus; details: 100% MHB, 24 h treatment, XTT
Summary of the method: as §1

E. coli E423–17 = assay type: cell-based, Escherichia coli
S. aureus USA300 LAC = assay type: cell-based, Staphylococcus aureus; details: 17 passages at sub-MIC, MHB
P. aeruginosa 152 = assay type: cell-based, Pseudomonas aeruginosa
A. baumannii B28–16 = assay type: cell-based, Acinetobacter baumannii
[4] = test system: S. aureus USA300 membrane; test: Membrane depolarization; assay type: cell-based, Staphylococcus aureus; details: peptide up to 2× MIC; Triton X-100 0.1% (Figure 5C)
Summary of the method: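 Exponential-phase MRSA USA300 grown in TSB, washed, and resuspended in 2 volumes of PBS with 25 mM glucose. Energised for 15 min at 37°C, then given 500 nM (final) DiBAC4(3). Baseline fluorescence (ex 485/em 520 nm) read for 20 min; peptide then added and reading continued for 40 min. Triton X-100 (0.1%) was the positive control.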

[5] = MRSA|USA300, read-out: Antimicrobial activity (MIC), MRSA in MHB, 10% human serum
[6] = MRSA|USA300, read-out: Antimicrobial activity (MIC), MRSA in MHB, NaCl (150 mM)
[7] = MRSA|USA300, pH 6.3, read-out: Antimicrobial activity (MIC), MRSA in MHB, pH 6.3
[8] = MRSA|USA300, pH 7.2, read-out: Antimicrobial activity (MIC), MRSA in MHB, pH 7.2

## NCC[C@H](O)C(=O)N[C@@H]1C[C@H](N)[C@@H](O[C@H]2O[C@H](CN)[C@@H](O)[C@H](O)[C@H]2O)[C@H](O)[C@H]1O[C@H]1O[C@H](CO)[C@@H](O)[C@H](N)[C@H]1O [Amikacin]
[1]
  Change in MIC with the dilution of MHB: small changes in MIC values
S. aureus USA300; [5]
  MIC: 32 µM (≈ 18.7 µg/mL)
S. aureus USA300; [6]
  MIC: 32 µM (≈ 18.7 µg/mL)

## CCCCCCCCCC(=O)N[C@@H](Cc1c[nH]c2ccccc12)C(=O)N[C@H](CC(N)=O)C(=O)N[C@@H](CC(=O)O)C(=O)N[C@@H]1C(=O)NCC(=O)N[C@@H](CCCN)C(=O)N[C@@H](CC(=O)O)C(=O)N[C@H](C)C(=O)N[C@@H](CC(=O)O)C(=O)NCC(=O)N[C@H](CO)C(=O)N[C@@H]([C@H](C)CC(=O)O)C(=O)N[C@@H](CC(=O)c2ccccc2N)C(=O)O[C@@H]1C [Daptomycin]
S. aureus USA300; USA300
  Antimicrobial activity (MIC): 1 µM
S. aureus USA300; USA300, pH 6.3
  Antimicrobial activity (MIC): 1 µM
S. aureus USA300; USA300, pH 7.2
  Antimicrobial activity (MIC): 1 µM

## CNC(C)C1CCC(N)C(OC2C(N)CC(N)C(OC3OCC(C)(O)C(NC)C3O)C2O)O1 (centres unmarked) [Gentamicin]
E. coli membrane
  Membrane permeation (PI fluorescence): did not permeate the E. coli membrane
S. aureus USA300; [7]
  MIC: 1 to 2 µM (≈ 0.478 to 0.955 µg/mL)
S. aureus USA300; [8]
  MIC: 0.5 µM (≈ 0.239 µg/mL)
S. aureus USA300; [5]
  MIC: 0.5 to 1 µM (≈ 0.239 to 0.478 µg/mL)
S. aureus USA300; [6]
  MIC: 1 µM (≈ 0.478 µg/mL)

## CC[C@H](C)[C@H](NC(=O)[C@H](CCCCN)NC(=O)[C@H](CCC(=O)O)NC(=O)[C@H](CCCCN)NC(=O)[C@H](CO)NC(=O)[C@H](CCCCN)NC(=O)[C@H](CCCNC(=N)N)NC(=O)[C@H](Cc1ccccc1)NC(=O)[C@H](Cc1ccccc1)NC(=O)[C@H](CC(=O)O)NC(=O)CNC(=O)[C@H](CC(C)C)NC(=O)[C@@H](N)CC(C)C)C(=O)NCC(=O)N[C@@H](CCCCN)C(=O)N[C@@H](CCC(=O)O)C(=O)N[C@@H](Cc1ccccc1)C(=O)N[C@@H](CCCCN)C(=O)N[C@@H](CCCNC(=N)N)C(=O)N[C@H](C(=O)N[C@H](C(=O)N[C@@H](CCC(N)=O)C(=O)N[C@@H](CCCNC(=N)N)C(=O)N[C@H](C(=O)N[C@@H](CCCCN)C(=O)N[C@@H](CC(=O)O)C(=O)N[C@@H](Cc1ccccc1)C(=O)N[C@@H](CC(C)C)C(=O)N[C@@H](CCCNC(=N)N)C(=O)N[C@@H](CC(N)=O)C(=O)N[C@@H](CC(C)C)C(=O)N[C@H](C(=O)N1CCC[C@H]1C(=O)N[C@@H](CCCNC(=N)N)C(=O)N[C@H](C(=O)N[C@@H](CCC(=O)O)C(=O)N[C@@H](CO)C(=O)O)[C@@H](C)O)C(C)C)[C@@H](C)CC)C(C)C)[C@@H](C)CC [LL-37]
[2]; 12.5% MHB (Figure S1)
  Effect on biofilms with increase in peptide concentration: dose-dependent antibiofilm effect is clear
[2]; 100% MHB (Figure S1)
  Effect on biofilms with increase in peptide concentration: subtle effect
[3]
  Antibiofilm activity against 24 h preformed biofilms: essentially no antibiofilm activity
S. aureus USA300; 12.5% MHB (Figure 3)
  Activity (MIC), screen of LL-37 fragments: became active
S. aureus USA300; 100% MHB (Figure 3)
  Activity (MIC), screen of LL-37 fragments: did not display any activity
S. aureus USA300; RPMI and DMEM media (Table S2)
  Antimicrobial activity (MIC) in cell culturing media: remained active
E. coli E423–17; 100% MHB, rich media (Figure 3)
  Activity (MIC), screen of LL-37 fragments: active
E. coli E423–17; RPMI and DMEM media (Table S2)
  Antimicrobial activity (MIC) in cell culturing media: remained active

## CC(=O)NC[C@H]1CN(c2ccc(N3CCOCC3)c(F)c2)C(=O)O1 [Linezolid]
[1]
  Change in MIC with the dilution of MHB: essentially no changes in antibacterial activity
S. aureus USA300; [7]
  MIC: 8 µM (≈ 2.7 µg/mL)
S. aureus USA300; [8]
  MIC: 8 µM (≈ 2.7 µg/mL)
S. aureus USA300; [5]
  MIC: 8 µM (≈ 2.7 µg/mL)

## C/C(=C\C(=O)OCCCCCCCCC(=O)O)C[C@@H]1OC[C@H](C[C@@H]2O[C@H]2[C@@H](C)[C@H](C)O)[C@@H](O)[C@H]1O [Muporicin]
[1]
  Change in MIC with the dilution of MHB: essentially no changes in antibacterial activity
S. aureus USA300; MRSA in MHB, 10% human serum
  Antimicrobial activity (MIC): 4 µM
S. aureus USA300; MRSA in MHB, 20% human serum
  Antimicrobial activity (MIC): 4 µM
S. aureus USA300; MRSA in MHB, NaCl (150 mM)
  Antimicrobial activity (MIC): 1 µM
S. aureus USA300; MRSA in MHB, pH 6.3
  Antimicrobial activity (MIC): 0.5 µM
S. aureus USA300; MRSA in MHB, pH 7.2
  Antimicrobial activity (MIC): 1 µM

## CCOc1ccc2ccccc2c1C(=O)N[C@@H]1C(=O)N2[C@@H]1SC(C)(C)[C@@H]2C(=O)O [Nafcillin]
[1]
  Change in MIC with the dilution of MHB: small changes in MIC values
S. aureus USA300 LAC
  Fold increase of MIC after multiple passages: 32 fold
S. aureus USA300; [5]
  MIC: 16 µM (≈ 6.63 µg/mL)
S. aureus USA300; [6]
  MIC: 32 µM (≈ 13.3 µg/mL)

## NC[C@H]1O[C@H](O[C@H]2[C@H](O)[C@@H](O[C@H]3O[C@H](CO)[C@@H](O)[C@H](N)[C@H]3O)[C@H](N)C[C@@H]2N)[C@H](N)C[C@@H]1O [Tobramycin]
[1]
  Change in MIC with the dilution of MHB: essentially no changes in antibacterial activity
S. aureus USA300; [6]
  MIC: 4 µM (≈ 1.87 µg/mL)

## CN[C@H](CC(C)C)C(=O)N[C@H]1C(=O)N[C@@H](CC(N)=O)C(=O)N[C@H]2C(=O)N[C@H]3C(=O)N[C@H](C(=O)N[C@H](C(=O)O)c4cc(O)cc(O)c4-c4cc3ccc4O)[C@H](O)c3ccc(c(Cl)c3)Oc3cc2cc(c3O[C@@H]2O[C@H](CO)[C@@H](O)[C@H](O)[C@H]2O[C@H]2C[C@](C)(N)[C@H](O)[C@H](C)O2)Oc2ccc(cc2Cl)[C@H]1O [Vancomycin]
[1]
  Change in MIC with the dilution of MHB: essentially no changes in antibacterial activity
S. aureus USA300; [7]
  MIC: 0.5 µM (≈ 0.725 µg/mL)
S. aureus USA300; [8]
  MIC: 0.5 µM (≈ 0.725 µg/mL)
S. aureus USA300; [5]
  MIC: 0.5 µM (≈ 0.725 µg/mL)
S. aureus USA300; [6]
  MIC: 0.5 to 1 µM (≈ 0.725 to 1.45 µg/mL)

## KEKIGKEFKR-NH2 (C-terminus assumed) [KE-10]
S. aureus USA300; USA300
  Antimicrobial activity (MIC) in cell culturing media: > 64 µM

## KRIVQRIK-NH2 [W538]
P. aeruginosa 152
  Activity (MIC), P. aeruginosa: >32 µM
E. coli E423–17; E423–17
  Activity (MIC), screen of LL-37 fragments: 8 µM

## KRIWQRIK-NH2 [W539]
P. aeruginosa 152
  Activity (MIC), P. aeruginosa: >32 µM

## KRIWQRWK-NH2 [W540]
P. aeruginosa 152
  Activity (MIC), P. aeruginosa: >32 µM
Human skin HaCaT cells
  Toxicity to HaCaT cells (viability): more toxic than other peptides

## KRWWQRWK-NH2 [W541]
P. aeruginosa 152
  Activity (MIC), P. aeruginosa: >32 µM
E. coli E423–17; E423–17
  Activity (MIC), E. coli: 8 µM

## KRWWQWWK-NH2 [W542]
P. aeruginosa 152
  Activity (MIC), P. aeruginosa: 4 to 8 µM
S. aureus USA300; USA300
  Activity (MIC), S. aureus: 8 µM
A. baumannii B28–16
  Activity (MIC), A. baumannii: 32 µM
E. coli E423–17; E423–17
  Activity (MIC), E. coli: 4 µM

## RIKDFLRNLV-NH2 (C-terminus assumed) [RIK-10]
S. aureus USA300; 12.5% MHB (Figure 3)
  Activity (MIC), screen of LL-37 fragments: became active
S. aureus USA300; RPMI and DMEM media (Table S2)
  Antimicrobial activity (MIC) in cell culturing media: poor activity
E. coli E423–17; E423–17
  Activity (MIC), screen of LL-37 fragments: 16 µM
  Antimicrobial activity (MIC) in DMEM: 8 µM
E. coli E423–17; RPMI (Table S2)
  Antimicrobial activity in RPMI: poor activity

## RRWWRWWL-NH2 [W544]
P. aeruginosa 152
  Activity (MIC), P. aeruginosa: 4 µM
Human skin HaCaT cells
  Toxicity to HaCaT cells (viability): more toxic than other peptides
S. aureus USA300; USA300
  Activity (MIC), S. aureus: 4 µM
E. coli E423–17; E423–17
  Activity (MIC), E. coli: 4 µM

## RRWWRWWR-NH2 [W543]
P. aeruginosa 152
  Activity (MIC), P. aeruginosa: 8 µM
Human skin HaCaT cells
  Toxicity to HaCaT cells (viability): least toxic
S. aureus USA300; USA300
  Antimicrobial activity (MIC): 8 µM
S. aureus USA300; USA300, pH 7.2
  Antimicrobial activity (MIC): 8 µM
E. coli E423–17; E423–17
  Activity (MIC), E. coli: 8 µM

## Triton X-100
[4]
  Membrane depolarization: strong membrane depolarization

## colistin
E. coli membrane
  Membrane permeation (PI fluorescence): powerful membrane permeator

Reference: paper PMC12744307 (ACS infectious diseases, 2023)
